ChEMBL document CHEMBL1208671, “Small structural changes of pentacyclic lupane type triterpenoid derivatives lead to significant differences in their anticancer properties” (Eur J Med Chem, 2010)
Activity calls are given as the source filed them. The rule behind the calls is not given here.

Experiments:
[1] = Cytotoxicity against human 518A2 cells after 96 hrs by SRB colorimetric assay; assay type: functional, cell-based; settings: 518A2, 96 h
Summary of the method: (§1)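 Cells kept as monolayers in RPMI 1640 with 10 % heat-inactivated FBS and 1 % penicillin/streptomycin, 37°C, 5 % CO2, seeded at optimal density. Exponentially growing cells exposed to compound for 96 h, fixed with 10 % TCA, stained with sulforhodamine B for 30 min, washed with 1 % acetic acid, bound dye dissolved in 10 mM Tris base, OD read at 570 nm. IC50 estimated from semi-log dose-response curves versus untreated controls.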

[2] = Cytotoxicity against human A253 cells after 96 hrs by SRB colorimetric assay; assay type: functional, cell-based; settings: A253, 96 h; summary of the method: as §1
A-431 = assay: Cytotoxicity against human A431 cells after 96 hrs by SRB colorimetric assay; assay type: functional, cell-based; settings: A-431, 96 h; summary of the method: as §1
A549 = assay: Cytotoxicity against human A549 cells after 96 hrs by SRB colorimetric assay; assay type: functional, cell-based; settings: A549, 96 h; summary of the method: as §1
A2780 = assay: Cytotoxicity against human A2780 cells after 96 hrs by SRB colorimetric assay; assay type: functional, cell-based; settings: A2780, 96 h; summary of the method: as §1
HT-29 [3] = assay: Cytotoxicity against human HT-29 cells after 96 hrs by SRB colorimetric assay; assay type: functional, cell-based; settings: HT-29, 96 h; summary of the method: as §1
MCF7 = assay: Cytotoxicity against human MCF7 cells after 96 hrs by SRB colorimetric assay; assay type: functional, cell-based; settings: MCF7, 96 h; summary of the method: as §1
SW-1736 = assay: Cytotoxicity against human SW1736 cells after 96 hrs by SRB colorimetric assay; assay type: functional, cell-based; settings: SW-1736, 96 h; summary of the method: as §1
HT-29 [4] = assay: Induction of apoptosis in human HT-29 cells at IC90 concentration after 48 hrs using annexin V and propidium iodide staining by FACS analysis relative to control; assay type: functional
HT-29 [5] = assay: Induction of apoptosis in human HT-29 cells assessed as DNA fragmentation at IC90 concentration after 24 hrs using ethidium bromide staining by DNA gel electrophoresis; assay type: functional, cell-based
Summary of the method: (§2)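 RPMI 1640 cultures (10 % heat-inactivated FBS, 37°C, 5 % CO2) were exposed to the IC90 concentration for 24 h. For trypan blue exclusion, cells excluding the dye were scored as viable or early apoptotic and blue cells as necrotic. DNA was run on agarose gels, where internucleosomal laddering (180 bp multiples) indicates apoptosis and a smear indicates necrosis.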

HT-29 [6] = assay: Induction of apoptosis in human HT-29 cells assessed as programmed cell death at IC90 concentration after 24 hrs by trypan blue exclusion test; assay type: functional, cell-based; summary of the method: as §2
HT-29 [7] = assay: Induction of apoptosis in human HT-29 cells assessed as upregulation of caspase 2 activity at IC90 concentration after 2 hrs; assay type: functional, cell-based
Summary of the method: (§3)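 HT-29 monolayers were kept in RPMI 1640 with 10 % heat-inactivated FBS and 1 % penicillin/streptomycin at 37°C in 5 % CO2. Cells were exposed to the test agent, and caspase-2, -3, -8 and -9 activities were measured after 2, 6 and 24 h.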

HT-29 [8] = assay: Induction of apoptosis in human HT-29 cells assessed as upregulation of caspase 2 activity at IC90 concentration after 6 hrs; assay type: functional, cell-based; summary of the method: as §3
HT-29 [9] = assay: Induction of apoptosis in human HT-29 cells assessed as upregulation of caspase 2 activity at IC90 concentration after 24 hrs; assay type: functional, cell-based; summary of the method: as §3
HT-29 [10] = assay: Induction of apoptosis in human HT-29 cells assessed as upregulation of caspase 8 activity at IC90 concentration after 24 hrs; assay type: functional, cell-based; summary of the method: as §3
HT-29 [11] = assay: Induction of apoptosis in human HT-29 cells assessed as upregulation of caspase 9 activity at IC90 concentration after 24 hrs; assay type: functional, cell-based; summary of the method: as §3
HT-29 [12] = assay: Induction of apoptosis in human HT-29 cells assessed as upregulation of caspase 8 activity at IC90 concentration after 6 hrs; assay type: functional, cell-based; summary of the method: as §3
HT-29 [13] = assay: Induction of apoptosis in human HT-29 cells assessed as upregulation of caspase 9 activity at IC90 concentration after 6 hrs; assay type: functional, cell-based; summary of the method: as §3
HT-29 [14] = assay: Induction of apoptosis in human HT-29 cells assessed as upregulation of caspase 3 activity at IC90 concentration after 6 hrs; assay type: functional, cell-based; summary of the method: as §3
HT-29 [15] = assay: Cell cycle arrest in human HT-29 cells assessed as accumulation at G2/M phase at IC90 concentration after 48 hrs using propidium iodide staining by flow cytometry; assay type: functional
Summary of the method: (§4)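 Exponentially growing cells were exposed to the IC90 concentration for 24 and 48 h. Cell-cycle phase distribution, including the sub-G1 apoptotic peak, was compared with untreated controls at each time.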

HT-29 [16] = assay: Cell cycle arrest in human HT-29 cells assessed as accumulation at S phase at IC90 concentration after 48 hrs using propidium iodide staining by flow cytometry; assay type: functional; summary of the method: as §4
HT-29 [17] = assay: Cell cycle arrest in human HT-29 cells assessed as accumulation at G1 phase at IC90 concentration after 48 hrs using propidium iodide staining by flow cytometry; assay type: functional; summary of the method: as §4
HT-29 [18] = assay: Cell cycle arrest in human HT-29 cells assessed as accumulation at subG1 phase at IC90 concentration after 48 hrs using propidium iodide staining by flow cytometry; assay type: functional; summary of the method: as §4
HT-29 [19] = assay: Induction of apoptosis in human HT-29 cells assessed as upregulation of caspase 8 activity at IC90 concentration after 2 hrs; assay type: functional, cell-based; summary of the method: as §3
HT-29 [20] = assay: Induction of apoptosis in human HT-29 cells assessed as upregulation of caspase 9 activity at IC90 concentration after 2 hrs; assay type: functional, cell-based; summary of the method: as §3
HT-29 [21] = assay: Induction of apoptosis in human HT-29 cells assessed as upregulation of caspase 3 activity at IC90 concentration after 2 hrs; assay type: functional, cell-based; summary of the method: as §3
HT-29 [22] = assay: Induction of apoptosis in human HT-29 cells assessed as upregulation of caspase 3 activity at IC90 concentration after 24 hrs; assay type: functional, cell-based; summary of the method: as §3
HT-29 [23] = assay: Cell cycle arrest in human HT-29 cells assessed as accumulation at G2/M phase at IC90 concentration after 24 hrs using propidium iodide staining by flow cytometry; assay type: functional; summary of the method: as §4
HT-29 [24] = assay: Cell cycle arrest in human HT-29 cells assessed as accumulation at S phase at IC90 concentration after 24 hrs using propidium iodide staining by flow cytometry; assay type: functional; summary of the method: as §4
HT-29 [25] = assay: Cell cycle arrest in human HT-29 cells assessed as accumulation at G1 phase at IC90 concentration after 24 hrs using propidium iodide staining by flow cytometry; assay type: functional; summary of the method: as §4
HT-29 [26] = assay: Cell cycle arrest in human HT-29 cells assessed as accumulation at subG1 phase at IC90 concentration after 24 hrs using propidium iodide staining by flow cytometry; assay type: functional; summary of the method: as §4

## C=C(C)[C@@H]1CC[C@]2(C(=O)O)CC[C@]3(C)[C@H](CC[C@@H]4[C@@]5(C)CCC(=O)C(C)(C)[C@@H]5CC[C@]43C)[C@@H]12 [BETUNOLIC ACID]
[1]
  IC50: 10.4 µM
[2]
  IC50: 10.1 µM
A-431
  IC50: 3.26 µM
A549
  IC50: 10.1 µM
A2780
  IC50: 2.98 µM
HT-29 [3]
  IC50: 10 µM
MCF7
  IC50: 10.4 µM
SW-1736
  IC50: 3.05 µM

## C=C(C)[C@@H]1CC[C@]2(C(=O)O)CC[C@]3(C)[C@H](CC[C@@H]4[C@@]5(C)CC[C@H](O)C(C)(C)[C@@H]5CC[C@]43C)[C@@H]12
HT-29 [4]
  Activity: Active
HT-29 [5]
  Activity: Active

## C=C(C)[C@@H]1CC[C@]2(C(=O)OCC(N)(CO)CO)CC[C@]3(C)[C@H](CC[C@@H]4[C@@]5(C)CCC(=O)C(C)(C)[C@@H]5CC[C@]43C)[C@@H]12
[1]
  IC50: 10.8 µM
[2]
  IC50: 10.5 µM
A-431
  IC50: 10.1 µM
A549
  IC50: 10.8 µM
A2780
  IC50: 10 µM
HT-29 [3]
  IC50: 9.44 µM
MCF7
  IC50: 10.6 µM
SW-1736
  IC50: 10.1 µM
HT-29 [4]
  Activity: 20%
HT-29 [5]
  Activity: Active
HT-29 [6]
  Activity: Active
HT-29 [7]
  Activity: Active
HT-29 [8]
  Activity: inactive
HT-29 [9]
  Activity: inactive
HT-29 [10]
  Activity: inactive
HT-29 [11]
  Activity: inactive
HT-29 [12]
  Activity: inactive
HT-29 [13]
  Activity: inactive
HT-29 [14]
  Activity: inactive
HT-29 [15]
  Activity: inactive
HT-29 [16]
  Activity: inactive
HT-29 [17]
  Activity: inactive
HT-29 [18]
  Activity: inactive

## C=C(C)[C@@H]1CC[C@]2(C(=O)NC(CO)(CO)CO)CC[C@]3(C)[C@H](CC[C@@H]4[C@@]5(C)CC[C@H](O)C(C)(C)[C@@H]5CC[C@]43C)[C@@H]12
[1]
  IC50: > 100 µM
[2]
  IC50: > 100 µM
A-431
  IC50: > 100 µM
A549
  IC50: > 100 µM
A2780
  IC50: > 100 µM
HT-29 [3]
  IC50: > 100 µM
MCF7
  IC50: > 100 µM
SW-1736
  IC50: > 100 µM

## C=C(C)[C@@H]1CC[C@]2(C(=O)NC(CO)(CO)CO)CC[C@]3(C)[C@H](CC[C@@H]4[C@@]5(C)CC[C@H](OC(C)=O)C(C)(C)[C@@H]5CC[C@]43C)[C@@H]12
[1]
  IC50: 29.6 µM
[2]
  IC50: 29.5 µM
A-431
  IC50: 10.3 µM
A549
  IC50: 30.5 µM
A2780
  IC50: 10.1 µM
HT-29 [3]
  IC50: 10 µM
MCF7
  IC50: 29.4 µM
SW-1736
  IC50: 10.2 µM

## C=C(C)[C@@H]1CC[C@]2(C(=O)O)CC[C@]3(C)[C@H](CC[C@@H]4[C@@]5(C)CC[C@H](OC(C)=O)C(C)(C)[C@@H]5CC[C@]43C)[C@@H]12
[1]
  IC50: 4.65 µM
[2]
  IC50: 11.8 µM
A-431
  IC50: 10.7 µM
A549
  IC50: 6.73 µM
A2780
  IC50: 19 µM
HT-29 [3]
  IC50: 16.1 µM
MCF7
  IC50: 11.1 µM
SW-1736
  IC50: 7.3 µM

## C=C(C)[C@@H]1CC[C@]2(C(=O)OCC(N)(CO)CO)CC[C@]3(C)[C@H](CC[C@@H]4[C@@]5(C)CC[C@H](O)C(C)(C)[C@@H]5CC[C@]43C)[C@@H]12
[1]
  IC50: > 100 µM
[2]
  IC50: > 100 µM
A-431
  IC50: 3.61 µM
A549
  IC50: > 100 µM
A2780
  IC50: 3.46 µM
HT-29 [3]
  IC50: 8.9 µM
MCF7
  IC50: > 100 µM
SW-1736
  IC50: > 100 µM

## C=C(C)[C@@H]1CC[C@]2(C(=O)OCC(N)(CO)CO)CC[C@]3(C)[C@H](CC[C@@H]4[C@@]5(C)CC[C@H](OC(C)=O)C(C)(C)[C@@H]5CC[C@]43C)[C@@H]12
[1]
  IC50: 2.87 µM
[2]
  IC50: 2.02 µM
A-431
  IC50: 2.54 µM
A549
  IC50: 3.44 µM
A2780
  IC50: 3.62 µM
HT-29 [3]
  IC50: 2.45 µM
MCF7
  IC50: 2.76 µM
SW-1736
  IC50: 3.73 µM
HT-29 [4]
  Activity: 20%
HT-29 [5]
  Activity: Active
HT-29 [6]
  Activity: Active
HT-29 [7]
  Activity: inactive
HT-29 [19]
  Activity: inactive
HT-29 [20]
  Activity: inactive
HT-29 [21]
  Activity: inactive
HT-29 [8]
  Activity: Active
HT-29 [9]
  Activity: inactive
HT-29 [10]
  Activity: inactive
HT-29 [11]
  Activity: inactive
HT-29 [22]
  Activity: inactive
HT-29 [23]
  Activity: 16.39%
HT-29 [24]
  Activity: 19.83%
HT-29 [25]
  Activity: 38.41%
HT-29 [26]
  Activity: 25.11%
HT-29 [15]
  Activity: 7.6%
HT-29 [16]
  Activity: 13.85%
HT-29 [17]
  Activity: 18.07%
HT-29 [18]
  Activity: 60.66%

## C=C(C)[C@@H]1CC[C@]2(C(=O)OCC(CO)CO)CC[C@]3(C)[C@H](CC[C@@H]4[C@@]5(C)CC[C@H](O)C(C)(C)[C@@H]5CC[C@]43C)[C@@H]12
[1]
  IC50: > 100 µM
[2]
  IC50: > 100 µM
A-431
  IC50: > 100 µM
A549
  IC50: > 100 µM
A2780
  IC50: > 100 µM
HT-29 [3]
  IC50: > 100 µM
MCF7
  IC50: > 100 µM
SW-1736
  IC50: > 100 µM
